Screening data deposited in PubChem by Broad Institute.
FGF22 binding: binders of human FGF22 protein, primary screen, FGF22 synaptogenesis inhibitor project, biophysical, thermal shift, single point. Fibroblast growth factor 22 (Homo sapiens), Q9HCT0. activity (Tm shift, normalised), % at 9.99 µM. 340,000 tested, 1.5% active. recombinant FGF22 thermal shift, SYPRO orange fluorescence; percent of sucrose octasulfate shift, DMSO zero;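 active = mean Tm shift, scaled 0 neutral to 100 positive control, at about 1.3% or above, every replicate too, limit read from the data; inconclusive = no clear call, values can overlap the other calls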
Target sequence (Q9HCT0 whole entry, looked up): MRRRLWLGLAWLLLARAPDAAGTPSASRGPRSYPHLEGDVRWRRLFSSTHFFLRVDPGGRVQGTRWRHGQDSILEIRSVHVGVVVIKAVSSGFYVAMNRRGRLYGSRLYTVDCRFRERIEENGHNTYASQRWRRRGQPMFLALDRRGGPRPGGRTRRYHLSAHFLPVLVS
Env fusion inh: inhibitors of HIV-1 Env-driven cell-cell fusion, primary screen, HeLa-JRFL effector, CEM21 target cells, luciferase; inhibition, % at 12.3 µM; 360,000 tested, 1.1% active; AID 651610, 2012;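 active = mean replicate inhibition score of at least 50 and every replicate individually at or above 50; inconclusive = only one of the two criteria met; inactive = mean below 50 and not all replicates reaching 50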
ERAP1 HTS inh: human ERAP1 aminopeptidase inhibitors, primary screen, biochemical, single point, plate reader | inhibition, % at 10.7 µM | AID 652197, 2013 | 340,000 tested, 0.15% active | recombinant ERAP1, Leu-AMC fluorescence, 60 min;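 active = mean replicate inhibition of at least 30%, or all replicates individually reaching that 30% level; inactive = mean below 30% and not every replicate reaching it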
Cneo AK release: Cryptococcus neoformans cell lysis inducers, primary screen, AK release luminescence, single concentration | C. neoformans lysis, adenylate kinase release luminescence, 4 h; normalised: neutral wells 0, clomiphene wells 100 | lysis activity, % at 15 µM | 360,000 tested, 0.2% active | AID 651654, 2012;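 active = mean lysis activity across replicates of at least 80%, whatever share of replicates individually reach that level; inactive = mean lysis activity below 80%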
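Signal: Adenylate kinase release luminescence | Assay system: Log-phase Cryptococcus neoformans yeast cells | Input: Cells at 5 × 10^6 per mL | Buffer or medium: Fresh YPD growth medium | Compound: Single dose | Schedule: Static 4 h at 37 °C with compound, 1 h detection | Controls: Clomiphene | Read-out: Luminescence rise reflecting yeast cell lysis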
rRNA inh HTS: reduced GFP signal of wild-type E. coli, primary screen, bacterial rRNA inhibitor project, GFP/RFP fluorescence, OD600, single point; AID 720706, 2013; E. coli WT GFP vs humanized-ribosome RFP mutants, 24 h; stronger effect = lower value; DMSO median 0, no signal -100; 350,000 tested, 1.6% active; GFP signal change (wild-type ribosome), % (no concentration beside the values);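 active = significant combined selectivity score with lowered wild-type GFP, culture density cut under 30%, mutant RFP and density less affected; inactive = any of these conditions unmet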
PGC1a acetyl inh: inhibitors of PGC1a acetylation signal, primary screen, cell-based, U2OS, AlphaScreen, inhibitor mode; AlphaScreen anti-acetyl-lysine; with virally co-expressed GCN5 acetyltransferase; inhibition, % at 15.6 µM; 350,000 tested, 0.17% active;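 active = every replicate shows inhibition of at least 40%; inconclusive = mean inhibition at least 40% but some replicate below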
AID977621: growth inhibition of wild-type GFP E. coli, dose response, H69 mutant RFP, cherry-pick; E. coli wild-type GFP strain growth, fluorescence, 24 h; activity change, negative = inhibition at 50 µM; 1,900 tested, under 10 active; shares compounds with rRNA inh HTS;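 active = Wild-type ribosome reporter drop at least double the humanized mutant ribosome reporter drop, growth loss under a set limit; inconclusive = no clear call, values can overlap the other calls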;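 also: wild-type GFP and H69 mutant RFP strains grown together 50/50 in each well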
AID977628: E. coli growth inhibition, wild-type GFP versus h24 humanized RFP strain, dose response, h24 mutant RFP vs wild-type GFP, cherry-pick; E. coli WT GFP strain growth, fluorescence, 24 h; shares compounds with rRNA inh HTS; AID 977628, 2014; 1,900 tested, under 10 active; activity change, negative = inhibition at 50 µM;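 active = compound lowering the normal-ribosome reporter at least twice as much as the humanized-ribosome reporter, growth loss under a set limit; inconclusive = no clear call, values can overlap the other calls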;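 also: wild-type GFP and h24 humanized RFP strains co-cultured 1 to 1 per well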
Numbers stand for hits; n = inactive; u = inconclusive; x = no result shown; ! = not active in a repeat. The list is not random: actives were taken first. Their share in the collection is about 3.5%.

SMILES	FGF22 binding	Env fusion inh	ERAP1 HTS inh	Cneo AK release	rRNA inh HTS	PGC1a acetyl inh	AID977621	AID977628
Cc1ccc(C(=O)COC(=O)c2ccc3c(c2)C(=O)N(c2cccc4ncccc24)C3=O)cc1	n	n	n	x	n	x	x	x
COC(=O)c1ccc2nc(-c3cccc(Br)c3)c(Cc3ccsc3)n2c1	n	n	x	n	-34	n	u	x
COc1ccc(NC(=O)Nc2cccc3c2O[C@@H](CN(C)S(=O)(=O)c2ccc(Cl)cc2)[C@H](C)CN([C@@H](C)CO)C3=O)cc1	n	n	n	n	n	n	n	x
Nc1ccc(C(=O)OCCc2ccccc2)cc1	n	n	n	n	-30.4	n	n	n
CC1Cc2cc(-c3csc(NC(=O)Cc4ccccc4)n3)ccc2N1S(C)(=O)=O (stereo unspecified)	n	x	n	n	-26	n	n	n
CCN(CC)CCN(C(=O)c1ccc2c(c1)CCCC2)c1nc2ccc(F)cc2s1	n	n	n	x	-23	n	n	x
Cc1cc(NC(=O)CSCC(=O)Nc2cc(C(F)(F)F)ccc2N2CCCCC2)no1	n	x	n	n	n	n	x	x
COC(=O)c1sccc1NC(=O)Cc1ccc(OC)cc1	n	n	n	x	-27	n	n	x
Cc1ccccc1Nc1c(-c2cccnc2)nc2ccc(Br)cn12	n	n	n	x	-25	x	n	n
CCOC(=O)C(NC(=O)CC)(Nc1ccccc1)C(F)(F)F (stereo unspecified)	x	n	x	n	x	n	x	x
Cc1ccc2nc(CSc3nnc(-c4ccco4)n3-c3ccccc3)cc(=O)n2c1	x	n	x	n	x	n	x	x
COc1ccc(-c2cc(C(F)(F)F)nc(SCC(N)=O)n2)cc1	x	x	x	n	x	n	x	x
COC(=O)C1CCN(C(=O)c2ccc(OC)c(S(=O)(=O)N3CCCc4ccccc43)c2)CC1	n	n	n	n	-13.5	n	n	u
O=C(NC(=O)c1ccccc1)Nc1ccc(-c2cnco2)cc1	n	n	n	n	n	n	x	x
Nc1ccc(C(=O)N2CCN(S(=O)(=O)c3ccc(Br)cc3)CC2)cc1[N+](=O)[O-]	n	n	n	x	n	x	x	x
CN(CC(=O)Nc1cccc(F)c1)C(=O)Cn1c(=O)oc2ccccc21	n	n	n	n	-17.4	n	n	n
O=C1CCCc2c1nc(-c1ccc([N+](=O)[O-])cc1)n2O	n	n	n	x	-18	x	u	u
COc1ccc(C#Cc2ccc3c(c2)[C@@H]2[C@@H](CCN2Cc2nccs2)[C@@H](CO)N3)cc1	x	x	x	n	-22	n	x	u
CCN(C(=O)c1ccnc(C(C)(C)C)c1)c1ccccc1	n	x	n	x	-34.1	n	x	u
O=[N+]([O-])c1ccc(NN=Cc2ccccc2O)nc1	n	n	n	n	n	n	x	x
CC1CCCCN1C(=O)C1CCCN(S(=O)(=O)c2cccc3nsnc23)C1 (stereo unspecified)	n	n	n	n	-20.2	n	n	u
Cc1ccoc1C(=O)Nc1ccc2ccccc2c1	n	n	n	n	-20.2	x	n	x
Cc1cccc(N2Cc3ccc(Br)cc3C2)c1	n	n	x	x	-21	x	n	n
C[C@H]1CCCCO[C@H](CN(C)C)[C@@H](C)CN([C@@H](C)CO)C(=O)c2cc(NC(=O)Nc3cccc4ccccc34)ccc2O1	n	n	n	n	n	n	n	u
N#C[C@@H]1[C@@H](c2ccc(C#CC3CCCC3)cc2)[C@H](CO)N1C(=O)Cc1ccccn1	x	x	n	x	n	n	x	x
SMILES	FGF22 binding	Env fusion inh	ERAP1 HTS inh	Cneo AK release	rRNA inh HTS	PGC1a acetyl inh	AID977621	AID977628
Cc1ccc(C2CC(=O)Oc3cc(C)cc(C)c32)cc1 (stereo unspecified)	n	n	x	n	n	n	x	x
COc1ccc(OC)c(S(=O)(=O)Nc2cccc3ccc(O)cc23)c1	n	n	n	x	-32	x	n	n
CCN1C(=O)[C@H]2[C@@H](c3ccc(C)cc3)N[C@]3(CCCN(Cc4cccn4C)C3=O)[C@H]2C1=O	n	n	n	n	n	x	x	x
COc1ccc(CCNC(=O)C2CCN(S(=O)(=O)c3ccc(F)cc3)CC2)cc1	n	n	n	n	n	n	x	x
CC(C)Cc1cc(C(=O)Nc2c(F)cc(F)cc2Br)no1	n	n	n	n	n	n	x	x
Cc1ccc(S(=O)(=O)Nc2ccc3c(c2)C(=O)N([C@H](C)CO)C[C@H](C)[C@H](CN(C)Cc2ccccc2)O3)cc1	n	n	n	n	n	n	x	x
CC(C)n1nc(C(=O)OCC(=O)N(C)C2CCS(=O)(=O)C2)c2ccccc2c1=O (stereo unspecified)	x	n	x	n	x	n	x	x
CC(=O)N1CCOc2cc(S(=O)(=O)NCc3ccc(F)cc3)c(C)cc21	x	n	n	n	n	n	x	x
COc1ccc(OC)c(-c2nn(-c3ccccc3)cc2C(=O)N2CCc3ccccc3C2)c1	n	n	n	n	-16.4	n	n	x
CC(C)C#Cc1ccc([C@H]2[C@H](CO)N3CCCCN(C(=O)c4ccc5c(c4)OCO5)C[C@@H]23)cc1	n	x	n	n	n	n	x	x
CC(C(=O)Nc1nc2ccccc2s1)n1cc([N+](=O)[O-])cn1 (stereo unspecified)	n	n	n	x	-18	x	n	x
O=C(Nc1ccc(C(F)(F)F)cc1)C1CCN(c2cnccn2)CC1	n	n	n	n	-31.0	n	n	n
Cc1ccc(S(=O)(=O)Nc2nc(C)c(C(=O)NN)s2)cc1	n	n	n	n	n	n	x	x
O=S(=O)(Nc1ccc(-c2cnco2)cc1)c1ccccc1	n	n	n	x	-24.7	x	n	x
COc1ccc(CNC(=O)COC(=O)c2c(-c3c(F)cccc3Cl)noc2C)cc1OC	x	n	x	n	x	n	x	x
c1ccc(-n2c(SCc3ccncc3)nnc2-c2ccco2)cc1	x	x	x	n	x	n	x	x
Cc1occc1-c1nnc(SCC(=O)Nc2nc(-c3ccccc3)cs2)o1	n	x	n	n	-24	n	u	n
Cc1ccc(N2CC(C(=O)Nc3ccccc3C(=O)N3CCOCC3)CC2=O)cc1 (stereo unspecified)	n	n	n	n	n	x	x	x
CC(O)[C@H]1CNCCN1CCc1cc(C(F)(F)F)cc(C(F)(F)F)c1 (stereo partly specified)	n	n	n	n	n	x	x	x
Cc1cc(C(=O)Nc2cccc3c2O[C@H](CN(C)S(=O)(=O)c2ccc(Cl)cc2)[C@H](C)CN([C@@H](C)CO)C3=O)n(C)n1	n	n	n	n	-24	n	n	u
CCCC[n+]1ccn(-c2nc3ccccc3nc2[N-]S(=O)(=O)c2cccs2)c1	n	n	n	n	-26	n	x	n
CCCCCCn1c(=O)n2n(c1=O)C[C@]1(OC(=O)NCC3CCCCC3)CN(S(=O)(=O)c3ccc(C)cc3)C[C@]1(O)C2	n	n	n	n	n	n	x	x
CCc1ccc(NC(=O)CCc2c(C)nn(-c3ccc(N4CCCCC4)nn3)c2C)cc1	n	n	n	n	-22.9	n	n	u
